Here are results for 14 molecules from PubChem BioAssay.

A short description of experiment [1]: inhibitors of TNFa-induced NFkB p65 translocation, primary screen, imaging, HUVEC, MLSMR starter and 10KST1 sets (AID 438;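 active = inhibition above 20% together with a positive visual image hit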;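 note: compound added about 3h40 before a 20 min TNFalpha stimulation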;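 for inhibition: signal is the nuclear over cytoplasmic p65 intensity ratio per well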). The conditions noted are these: HUVEC TNFa-induced p65 nuclear translocation; cell count: measured here: nuclei count (cytotoxicity indicator), at 2.08 µM; inhibition: at 2 µM, stronger effect = higher value, 0% TNFa-plus-vehicle, 100% no-TNFa wells.

A short description of experiment [2]: reduction of polyQ htt aggregates in cells – imaging, exon1htt(103Q)mCFP cells, high-content imaging, primary screen (AID 483;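 active = visual image review flags a hit and inhibition of aggregation exceeds 20%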;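 note: compound exposure lasted 3 days before fixation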;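 for nuclei count: percent of the per-plate median nuclei count of sample wells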). The conditions noted are these: exon1htt(103Q)mCFP cell line, aggregate imaging, at 2 µM; inhibition of aggregation: stronger effect = higher value; nuclei count: measured here: cell count, toxicity.
Experiment [3] is described as follows: endothelial E-selectin expression blockers – imaging, HUVEC, immunofluorescence, MLSMR starter and 10KST1 sets, primary screen (AID 487;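 active = visually confirmed hit in the image check and inhibition above 20%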;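 for inhibition: signal is fraction of cell area covered by stained E-selectin grains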;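 for nuclei count: 100% = median nuclei count of all wells on the same plate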). The conditions noted are these: HUVEC TNFalpha-induced E-selectin immunofluorescence imaging, at 2 µM; inhibition: stronger effect = higher value; nuclei count: measured here: cell number, toxicity.
Experiment [4] concerns the target Voltage-gated potassium channel subunit beta-2 (Rattus norvegicus) (UniProt P62483). Put plainly: inhibitors of rat Kvbeta2 reductase activity – biochemical, NADPH fluorescence, primary screen (AID 622;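 active = fluorescence slope higher than the sample average by over 3 SD, cut at about -0.22 in these data, passing the limit was not always enough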;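 note: slope of raw intensity against log time taken from 70 to 1610 s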). The note with it: recombinant KvBeta, 4-cyanobenzaldehyde reduction, at 10 µM, stronger effect = higher value.
For experiment [5] the target is unchanged. The experiment can be described thus: enhancers of rat Kvbeta2 NADPH turnover – biochemical, NADPH fluorescence, primary screen (AID 623).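 Note: fluorescence intensity change per second fitted from 20 to 320 s.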 The conditions noted are these: Recombinant KvBeta, NADPH fluorescence decrease slope, 10 min; at 10 µM; stronger effect = lower value.
Experiment [6] has as its target Muscarinic acetylcholine receptor M4 (Homo sapiens) (UniProt P08173). Put plainly: M4-linked GIRK flux change, two-sided – cell-based, HEK293 M4/GIRK, thallium flux, BTC-AM, M4 allosteric agonist project, primary screen (AID 625;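 active = fluorescence slope after compound addition differing from the mean of all tested samples at 99.7% confidence, mostly higher but some lower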;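 note: thallium influx through GIRK channels coupled to M4 in HEK293 cells with BTC-AM dye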). The note with it: at 10 µM, actives lie on both sides. The essentials: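 Material: M4/GIRK1/GIRK2 stable HEK293 cell line. Medium: pH 7.3 thallium assay buffer. Dosing: single compound concentration, 10 µM final. Schedule: 1 h dye loading, 2 min kinetic read. Measured by: kinetic fluorescence with BTC-AM dye. Read-out: post-addition slope, 15–24 s, of baseline-normalized fluorescence. Benchmarks: carbachol and DMSO controls.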

A short description of experiment [7]: blockers of RIG-like receptor reporter activation – cell-based, Sendai virus stimulus, luciferase, 10K MLSCN set, TLR/RLR signaling modifier project, primary screen (AID 602276;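 active = inhibition at or above 50% at 10 µM; inactive = inhibition below 50%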;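 note: firefly luciferase from ISG56 promoter only with Renilla not read in this screen; 0% = Sendai virus plus DMSO and 100% = medium plus DMSO without virus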). The conditions noted are these: HEK293 RL24 IRF3 luciferase reporter, at 10 µM, stronger effect = higher value. (In general: A reporter such as luciferase makes a cellular process visible.)
Experiment [8] can be described thus: TLR3 IRF3 reporter activation blockers – cell-based, poly I:C stimulus, luciferase, 10K MLSCN set, primary screen (AID 602277;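 active = inhibition of the reporter signal at or above 50%; inactive = inhibition below 50%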). The note with it: HEK293-TLR3 RL24 IRF3 luciferase reporter, at 10 µM, stronger effect = higher value.

Each structure is given as a SMILES string. Calls of active or inactive are those of the source.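 Rule for the calls, unless noted: active = NADPH fluorescence slope more negative than the mean of all samples by about 3 SD, 99.7% confidence; inactive = the rest.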

Muscarinic acetylcholine receptor M4 (Homo sapiens), sequence (P08173 whole entry, looked up): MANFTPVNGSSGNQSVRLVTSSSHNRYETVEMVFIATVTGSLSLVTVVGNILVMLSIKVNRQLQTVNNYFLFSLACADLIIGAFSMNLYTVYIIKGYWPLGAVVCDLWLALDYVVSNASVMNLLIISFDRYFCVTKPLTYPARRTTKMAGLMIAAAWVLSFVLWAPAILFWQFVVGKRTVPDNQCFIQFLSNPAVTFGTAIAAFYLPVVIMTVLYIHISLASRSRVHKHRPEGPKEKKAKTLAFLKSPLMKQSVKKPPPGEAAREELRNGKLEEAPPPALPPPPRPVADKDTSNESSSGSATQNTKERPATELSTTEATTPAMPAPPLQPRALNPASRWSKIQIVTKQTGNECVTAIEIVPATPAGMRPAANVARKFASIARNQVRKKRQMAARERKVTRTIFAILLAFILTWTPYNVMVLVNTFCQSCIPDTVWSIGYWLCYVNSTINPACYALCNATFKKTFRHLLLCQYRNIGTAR
Voltage-gated potassium channel subunit beta-2 (Rattus norvegicus), sequence (P62483 whole entry, looked up): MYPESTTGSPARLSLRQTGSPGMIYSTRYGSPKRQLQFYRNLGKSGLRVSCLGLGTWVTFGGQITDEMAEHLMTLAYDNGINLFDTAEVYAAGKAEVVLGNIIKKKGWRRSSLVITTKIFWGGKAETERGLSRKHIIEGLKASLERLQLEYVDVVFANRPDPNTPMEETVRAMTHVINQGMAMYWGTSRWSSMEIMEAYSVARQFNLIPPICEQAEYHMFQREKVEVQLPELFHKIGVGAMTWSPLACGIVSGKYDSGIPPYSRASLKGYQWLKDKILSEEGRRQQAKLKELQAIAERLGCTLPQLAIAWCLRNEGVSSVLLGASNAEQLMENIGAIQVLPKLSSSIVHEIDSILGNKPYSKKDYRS

Turning to `Cc1ccc(NC(=O)CSc2nnc(CCCCCNC(=O)OC(C)(C)C)o2)c(C)c1`, the cell count in experiment [1] turned out to be 630. Besides, the inhibition in experiment [1] was -9.5% (inactive); in experiment [3] it was -28.9% (inactive); in experiment [7], 14.7% (inactive); in experiment [8], 12.1% (inactive). In experiment [2], the inhibition of aggregation is 28.5% (inactive). Further, the nuclei count is 94.7% in experiment [2] and 102% in experiment [3]. The fluorescence slope in experiment [4] was -0.546 (inactive); in experiment [6] it was 0.00541 (inactive). Also, the NADPH fluorescence slope in experiment [5] is -4e-05 (inactive).
As to `N#C[C@@H]1[C@@H]2C(=O)N(c3ccc4c(c3)OCCO4)C(=O)[C@@H]2C2c3ccccc3C=CN21` (some centres undefined), the cell count in experiment [1] came out at 351. Further, the inhibition in experiment [1] is 0.5% (inactive); in experiment [3] it was -62.1% (inactive); in experiment [7], -1.7% (inactive); in experiment [8] it was -13.1% (inactive). The inhibition of aggregation in experiment [2] was 6.7% (inactive). In addition, the nuclei count in experiment [2] was 107%; in experiment [3], 106%. In addition, the fluorescence slope is -0.6 (inactive) in experiment [4] and 0.00563 (inactive) in experiment [6]. Further, the NADPH fluorescence slope in experiment [5] is -2.2e-05 (inactive).
Regarding `O=C(Cn1cccc1)N1CCN(C(c2ccccc2)c2ccccc2)CC1`, the cell count in experiment [1] is 337. In addition, the inhibition in experiment [1] is -8.9% (inactive); in experiment [3] it was -52.8% (inactive); in experiment [7], 13.3% (inactive); in experiment [8], 22% (inactive). In addition, the inhibition of aggregation in experiment [2] was -11.9% (inactive). Further, the figures for the nuclei count in experiment [2] and in experiment [3] were 110% and 107%, respectively. Further, the fluorescence slope in experiment [4] was -0.213 (inactive); in experiment [6], 0.00614 (inactive). Also, the NADPH fluorescence slope in experiment [5] was -1.1e-05 (inactive).
For `COc1ccc(-n2ncc3c(NCc4ccc5c(c4)OCO5)ncnc32)cc1`, in experiment [1], the cell count amounted to 360. Further, the inhibition is -4.3% (inactive) in experiment [1], -9.3% (inactive) in experiment [3], -4.14% (inactive) in experiment [7] and -24.9% (inactive) in experiment [8]. Besides, in experiment [2], the inhibition of aggregation is 9.7% (inactive). Moreover, the nuclei count stood at 94.3% in experiment [2] and 105% in experiment [3]. The fluorescence slope in experiment [4] is -0.539 (inactive); in experiment [6] it was 0.00526 (inactive). For the same molecule, the NADPH fluorescence slope in experiment [5] was -4.4e-05 (inactive).
As for `CCOC(=O)Nc1sc(=S)n(C)c1C`, in experiment [1], the cell count stood at 719. Further, the inhibition in experiment [1] is -12.5% (inactive); in experiment [3] it was 15.9% (inactive); in experiment [7], 12.9% (inactive); in experiment [8] it was 28.8% (inactive). Besides, the inhibition of aggregation in experiment [2] is -2.4% (inactive). Moreover, the nuclei count in experiment [2] is 95.3%; in experiment [3] it was 95.4%. For the same molecule, the fluorescence slope in experiment [4] was -0.545 (inactive); in experiment [6], 0.00684 (inactive). The NADPH fluorescence slope in experiment [5] is 2.1e-05 (inactive).
Turning to `CCOc1ccccc1Nc1nc2ccccc2[nH]1`, the cell count in experiment [1] turned out to be 327. In addition, the inhibition in experiment [1] was 1.2% (inactive); in experiment [3] it was 2.9% (inactive); in experiment [7], -18.9% (inactive); in experiment [8], -39.8% (inactive). In addition, the inhibition of aggregation in experiment [2] is 5.9% (inactive). The nuclei count in experiment [2] stood at 111%; in experiment [3], 109%. Further, the fluorescence slope is -0.524 (inactive) in experiment [4] and 0.00599 (inactive) in experiment [6]. Also, the NADPH fluorescence slope in experiment [5] is -0.000156 (active).
On to `Cc1ccccc1OCCN1C(=O)NC2(CCc3ccccc32)C1=O` (centres undefined), for which the cell count in experiment [1] is 414. Moreover, the inhibition in experiment [1] was -18.4% (inactive); in experiment [3], 8.5% (inactive); in experiment [7], 12% (inactive); in experiment [8], 4.56% (inactive). Also, the inhibition of aggregation in experiment [2] was 8.4% (inactive). The nuclei count in experiment [2] was determined as 94.7%; in experiment [3] it was 99.4%. The fluorescence slope was -0.297 (inactive) in experiment [4] and 0.00542 (inactive) in experiment [6]. Further, the NADPH fluorescence slope in experiment [5] is -1.6e-05 (inactive).
On to `Cc1ccc(S(=O)(=O)N[C@@H](C)C(=O)N2CCC(C(=O)N3CCC[C@H]3C(=O)O)CC2)cc1`, for which the cell count in experiment [1] was found to be 361. Also, the inhibition was 3.6% (inactive) in experiment [1], -59.3% (inactive) in experiment [3], 2.84% (inactive) in experiment [7] and 13% (inactive) in experiment [8]. Besides, the inhibition of aggregation in experiment [2] was -14.8% (inactive). For the same molecule, the figures for the nuclei count in experiment [2] and in experiment [3] were 102% and 129%, respectively. Also, the fluorescence slope is -0.406 (inactive) in experiment [4] and 0.00591 (inactive) in experiment [6]. Moreover, in experiment [5], the NADPH fluorescence slope was 7.4e-05 (inactive).
On to `O=C(CCCCCn1c(SCc2ccncc2)nc2ccccc2c1=O)NCc1ccco1`, for which the cell count in experiment [1] came to 458. Further, the inhibition was -10.3% (inactive) in experiment [1], -25.1% (inactive) in experiment [3], 8.7% (inactive) in experiment [7] and 15.5% (inactive) in experiment [8]. Besides, in experiment [2], the inhibition of aggregation was -29.8% (inactive). Further, the nuclei count in experiment [2] worked out at 109%; in experiment [3], 94.5%. The values for the fluorescence slope in experiment [4] and in experiment [6] were -0.498 (inactive) and 0.00498 (inactive), respectively. Moreover, in experiment [5], the NADPH fluorescence slope is -1.1e-05 (inactive).
As for `O=C(C1CC1)N(Cc1ccco1)c1nc(-c2ccccc2)cs1`, the cell count in experiment [1] was 336. The inhibition in experiment [1] was 6.6% (inactive); in experiment [3] it was -72.7% (inactive); in experiment [7] it was -13.9% (inactive); in experiment [8], -15.4% (inactive). Further, the inhibition of aggregation in experiment [2] was 3.5% (inactive). Further, the nuclei count amounted to 104% in experiment [2] and 109% in experiment [3]. Moreover, the fluorescence slope in experiment [4] is -0.445 (inactive); in experiment [6] it was 0.00828 (inactive). Besides, in experiment [5], the NADPH fluorescence slope was -8.7e-05 (inactive).
On to `CCC(=O)Nc1ccc(F)c(Cl)c1`, for which, in experiment [1], the cell count was 292. Further, the inhibition in experiment [1] was 1.5% (inactive); in experiment [3], -76% (inactive); in experiment [7], 21.2% (inactive); in experiment [8], 13.9% (inactive). For the same molecule, in experiment [2], the inhibition of aggregation is 7.9% (inactive). Also, the nuclei count in experiment [2] worked out at 108%; in experiment [3], 124%. For the same molecule, the values for the fluorescence slope in experiment [4] and in experiment [6] were -0.538 (inactive) and 0.0059 (inactive), respectively. Moreover, the NADPH fluorescence slope in experiment [5] was 9.9e-07 (inactive).
In the case of `CC(C(=O)N1CCc2ccccc21)N1CCc2ccccc2C1` (centres undefined), the cell count in experiment [1] was 597. The inhibition in experiment [1] was -1% (inactive); in experiment [3] it was -86.5% (inactive); in experiment [7] it was 10.2% (inactive); in experiment [8] it was 22.3% (inactive). In addition, in experiment [2], the inhibition of aggregation was 16.1% (inactive). Further, the nuclei count in experiment [2] turned out to be 91.1%; in experiment [3], 99.9%. Besides, the fluorescence slope was -0.455 (inactive) in experiment [4] and 0.00595 (inactive) in experiment [6]. Further, the NADPH fluorescence slope in experiment [5] was 0.000133 (inactive).
As for `CCC(=O)N1CCc2cc(OC)c(OC)cc2C1COc1ccc(C(=O)OC)cc1` (centres undefined), the cell count in experiment [1] amounted to 767. The inhibition is -20.4% (inactive) in experiment [1], 36.5% (inactive) in experiment [3], 23.8% (inactive) in experiment [7] and 6.29% (inactive) in experiment [8]. The inhibition of aggregation in experiment [2] is -5.1% (inactive). For the same molecule, the nuclei count came to 128% in experiment [2] and 108% in experiment [3]. Further, the figures for the fluorescence slope in experiment [4] and in experiment [6] were -0.543 (inactive) and 0.00388 (inactive), respectively. For the same molecule, the NADPH fluorescence slope in experiment [5] was -2e-05 (inactive).
Take `Cc1n[nH]c(C)c1S(=O)(=O)N1CCN(c2ccccn2)CC1`: the cell count in experiment [1] was 407. The inhibition is -8.5% (inactive) in experiment [1], -43.6% (inactive) in experiment [3], -0.889% (inactive) in experiment [7] and 2.25% (inactive) in experiment [8]. Moreover, the inhibition of aggregation in experiment [2] was 12.4% (inactive). In addition, the nuclei count in experiment [2] is 76%; in experiment [3], 108%. The fluorescence slope in experiment [4] was -0.485 (inactive); in experiment [6], 0.00681 (inactive). In addition, the NADPH fluorescence slope in experiment [5] was 5e-05 (inactive).

The term inhibition denotes the relative decrease from the control value, in per cent.
